Results published in ChEMBL document CHEMBL1123700, “2-[(3-Pyridinylmethyl)thio]pyrimidine derivatives: new bronchosecretolytic agents” (1987).

Each molecule was assayed on Mus musculus (assay: Bronchosecretory activity measured as tracheal secretion of phenol red in mouse after subcutaneous administration). Details: not given.

Compared with `C[N+](C)(C)CCOC(N)=O` [CARBACHOL], `NCC(O)c1cccc(O)c1` (configuration not stated) [NORFENEFRINE] is higher in ED50: 0.2 µmol/kg for the first, 1.3 µmol/kg for the second.

The molecules below were run on Canis familiaris (assay: Percent viscosity was determined in canine bronchial mucus, 1 hr after intravenous administration of 0.1 mg/kg). Details: not given.
Type: functional, Canis lupus familiaris
Procedure, shortened: (§1)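 Mongrel dogs (18-24 kg), food withheld 16 h, anesthetized with pentobarbital 40 mg/kg iv plus infusion of 0.1 mg kg-1 min-1. Compounds in isotonic NaCl, given iv; 0.9% NaCl as control. Bronchial mucus sampled by bronchoscope, dialyzed against water at 0 °C for 24 h, freeze-dried, taken up at 1% w/v in 0.1 M Tris pH 7. Viscosity 1 h after dosing expressed as % of initial, mean ± SD.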

In the case of `Cl.c1cnc(SCc2cccnc2)nc1`, the Activity is reported as 109%.

What follows are molecules tested on Canis familiaris (assay: Percent viscosity was determined in canine bronchial mucus, 1 hr after intravenous administration of 0.2 mg/kg). Details: not given.
Type: functional, Canis lupus familiaris
Procedure, shortened: as §1

First: Cl.c1cnc(SCc2cccnc2)nc1
Second: Nc1cc(O)nc(SCc2cccnc2)n1
The Activity of the first is lower: 28% for the first, 76.3% for the second.

For `Nc1cc(O)nc(SCc2ccc(Cl)nc2)n1`, the Activity was 84.2%.

The molecules below were run on Canis familiaris (assay: Percent viscosity was determined in canine bronchial mucus, 1 hr after intravenous administration of 0.5 mg/kg). Details: not given.
Type: functional, Canis lupus familiaris
Procedure, shortened: as §1

First: Cl.c1cnc(SCc2cccnc2)nc1
Second: Nc1cc(O)nc(SCc2cccnc2)n1
The Activity of the first is lower: 5.5% for the first, 15.8% for the second.

`Nc1cc(O)nc(SCc2ccc(Cl)nc2)n1` gave an Activity of 19.7%.

Each molecule was assayed on Mus musculus (assay: Bronchosecretory activity measured as tracheal secretion of phenol red in mouse after oral administration). Details: not given.
Type: functional
Procedure, shortened: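 Male NMRI mice, food withheld 24 h, water free. Compounds suspended in 0.5% carboxymethylcellulose just before use and given by gavage at 5 mL/kg. Phenol red given intraperitoneally; 50 min after dosing it is measured photometrically in tracheal lavage fluid. Output compared with mean of vehicle controls. ED50 (dose giving 50% increase over control) by linear regression with 95% confidence limits.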

Going from `Cl.c1cnc(SCc2cccnc2)nc1` to `c1cnc(SCc2cccnc2)nc1` [TASULDINE], the ED50 falls from 5.34 µmol/kg to 4.82 µmol/kg.

Same assay, conditions: Mus musculus, po

Compared with `Cc1ccc(CSc2ncccn2)cn1`, `Clc1ccc(CSc2ncccn2)cn1` is lower in ED50: 298 µmol/kg for the first, 84.1 µmol/kg for the second.

First: N=c1cc(N)nc(SCc2cccnc2)[nH]1
Second: Nc1cc(O)nc(SCc2cccnc2)n1
The ED50 of the first is higher: 272 µmol/kg for the first, 8.93 µmol/kg for the second.

First: Cc1ccnc([S+]([O-])Cc2cccnc2)n1 (configuration not stated)
Second: [O-][S+](Cc1cccnc1)c1ncccn1 (configuration not stated)
The ED50 of the first is higher: 30.9 µmol/kg for the first, 7.82 µmol/kg for the second.

Going from `O=S(=O)(Cc1cccnc1)c1ccc(Cl)cc1` to `Cc1ccc(S(=O)(=O)Cc2cccnc2)cc1`, the ED50 rises from 27.9 µmol/kg to 141 µmol/kg.

Going from `[O-][S+](Cc1cccnc1)c1ccc(Cl)cc1` (configuration not stated) to `Cc1ccc([S+]([O-])Cc2cccnc2)cc1` (configuration not stated), the ED50 rises from 43.9 µmol/kg to 149 µmol/kg.

First: c1cncc(CSC2=NCCS2)c1
Second: Cn1ccnc1SCc1cccnc1
The ED50 of the first is higher: 20.3 µmol/kg for the first, 5.35 µmol/kg for the second.

Compared with `[O-][S+](Cc1ccncc1)c1ncccn1` (configuration not stated), `c1cnc(SCc2ccncc2)nc1` is lower in ED50: 391 µmol/kg for the first, 41.7 µmol/kg for the second.

First: Cc1ccc2nc(SCc3cccnc3)oc2c1
Second: c1cncc(CSc2nc3ccccc3o2)c1
The ED50 of the first is lower: 51.2 µmol/kg for the first, 61.9 µmol/kg for the second.

Compared with `Cc1ccnc(SCc2cccnc2)n1`, `Oc1ccnc(SCc2cccnc2)n1` is higher in ED50: 39.4 µmol/kg for the first, 456 µmol/kg for the second.

Going from `Cc1cc(C)nc(SCc2cccnc2)n1` to `Cc1cc(O)nc(SCc2cccnc2)n1`, the ED50 rises from 44.8 µmol/kg to 64.3 µmol/kg.

Going from `c1ccc(CSc2ccccn2)nc1` to `c1ccc(SCc2cccnc2)nc1`, the ED50 falls from 21.8 µmol/kg to 7.63 µmol/kg.

Compared with `c1ccc(-c2nc(SCc3cccnc3)oc2-c2ccccc2)cc1`, `c1cncc(CSc2ccc3ccccc3n2)c1` is higher in ED50: 13.1 µmol/kg for the first, 21.5 µmol/kg for the second.

First: COc1cccc(SCc2cccnc2)c1
Second: Cc1ccc(SCc2cccnc2)cc1
The ED50 of the first is higher: 182 µmol/kg for the first, 39.7 µmol/kg for the second.

Going from `CC(Sc1ncccn1)c1cccnc1` (configuration not stated) to `Cc1ccc(C(C)Sc2ncccn2)cn1` (configuration not stated), the ED50 rises from 42.6 µmol/kg to 432 µmol/kg.

First: Nc1cc(O)nc(SCc2ccc(Cl)nc2)n1
Second: Nc1ccnc(SCc2cccnc2)n1
The ED50 of the first is lower: 8.3 µmol/kg for the first, 22.9 µmol/kg for the second.

Compared with `Cn1ccnc1S(=O)(=O)Cc1cccnc1`, `Cn1ccnc1[S+]([O-])Cc1cccnc1` (configuration not stated) is lower in ED50: 95.8 µmol/kg for the first, 49.8 µmol/kg for the second.

First: Clc1ccc(SCc2cccnc2)cc1
Second: c1cncc(CSc2nc3ccccc3[nH]2)c1
The ED50 of the first is lower: 22 µmol/kg for the first, 31.8 µmol/kg for the second.

Going from `c1cnc(SCc2cccnc2)nc1` to `Clc1ncccc1CSc1ncccn1`, the ED50 rises from 4.67 µmol/kg to 84.1 µmol/kg.

Compared with `c1cncc(CSc2ncnc3[nH]ncc23)c1`, `c1cncc(CSc2nc3ncccc3o2)c1` is lower in ED50: 41.1 µmol/kg for the first, 38 µmol/kg for the second.

Going from `c1ccc(CSc2nc3ccccc3o2)nc1` to `Nc1c(Br)cc(Br)cc1CN[C@H]1CC[C@H](O)CC1` [AMBROXOL], the ED50 rises from 157 µmol/kg to 603 µmol/kg.

Same assay, conditions: Mus musculus, po; read-out: ED50

`CC(C)(C)NCC(O)c1ccc(O)c(CO)c1` (configuration not stated) [ALBUTEROL] gave an ED50 of 12.5 µmol/kg.
